≈ marks a conversion by molar mass, not a printed value. Residues, ends and D or L forms follow the SMILES beside them.
Tests used:
[1] = tested on: Escherichia coli; assay: Antimicrobial activity against Escherichia coli ATCC 25922 after 24 hrs by broth dilution method; format: functional; conditions: ATCC 25922, 24 h
Outline: (§1)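 Strains stored at −70 °C, grown at 30 °C on blood agar, suspended in physiological saline to OD595 0.1, diluted 10× in saline. 2 µL inoculum added to 100 µL nutrient broth with yeast extract. Peptides dissolved in ethanol (4 g/L), diluted in water (1 g/L), then two-fold in broth (64 to 1 mg/L). Incubated at 30 °C; MIC read as lowest concentration inhibiting growth at 24 h.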

[2] = tested on: Staphylococcus epidermidis; assay: Antimicrobial activity against Staphylococcus epidermidis ATCC 12228 after 24 hrs by broth dilution method; format: functional; conditions: ATCC 12228, 24 h; outline: as §1
[3] = tested on: Enterococcus faecalis; assay: Antimicrobial activity against Enterococcus faecalis ATCC 29212 after 24 hrs by broth dilution method; format: functional; conditions: ATCC 29212, 24 h; outline: as §1
[4] = tested on: Klebsiella pneumoniae; assay: Antimicrobial activity against Klebsiella pneumoniae 1190901525 after 24 hrs by broth dilution method; format: functional; conditions: Klebsiella pneumoniae, 1190901525, 24 h; outline: as §1
[5] = tested on: Pseudomonas aeruginosa; assay: Antimicrobial activity against Pseudomonas aeruginosa ATCC 27853 after 24 hrs by broth dilution method; format: functional; conditions: ATCC 27853, 24 h; outline: as §1
[6] = tested on: Staphylococcus aureus; assay: Antimicrobial activity against Staphylococcus aureus ATCC 29213 after 24 hrs by broth dilution method; format: functional; conditions: ATCC 29213, 24 h; outline: as §1
[7] = Toxicity in human erythrocytes assessed as hemolytic activity after 4 hrs; format: cell-based; conditions: erythrocyte
Outline: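 Heparinized fresh blood spun at 1000 g, 10 °C; erythrocytes washed three times in 0.85% saline and diluted to 1/25 packed volume. Peptide stocks 1.5 mM in 30% DMSO/saline, serially two-fold diluted in saline. Cells added, then incubated 4 h at 37 °C and centrifuged. Supernatant A405 read against 1% Triton X-100 as full lysis; single experiment run in triplicate.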

[8] = tested on: Bacillus cereus; assay: Antimicrobial activity against Bacillus cereus ATCC 11778 after 24 hrs by broth dilution method; format: functional; conditions: ATCC 11778, 24 h; outline: as §1
[9] = tested on: Enterobacter cloacae; assay: Antimicrobial activity against Enterobacter cloacae 1190900252 after 24 hrs by broth dilution method; format: functional; conditions: Enterobacter cloacae, 1190900252, 24 h; outline: as §1
[10] = tested on: Proteus mirabilis; assay: Antimicrobial activity against Proteus mirabilis 1190901236 after 24 hrs by broth dilution method; format: functional; conditions: Proteus mirabilis, 1190901236, 24 h; outline: as §1

Structure (SMILES) | MIC [1] | MIC [2] | MIC [3] | MIC [4] | MIC [5] | MIC [6] | HD100 [7] | MIC [8] | MIC [9] | MIC [10]
CC(C)C[C@@H]1NC(=O)[C@H](CCCCN)NC(=O)[C@H](C(C)C)NC(=O)[C@@H]2CCCN2C(=O)[C@@H](Cc2ccc(O)cc2)NC(=O)[C@H](CC(C)C)NC(=O)[C@H](CCCCN)NC(=O)[C@H](C(C)C)NC(=O)[C@H](CCCCN)NC(=O)[C@H](CC(C)C)NC(=O)[C@@H]2CCCN2C(=O)[C@@H](Cc2ccc(O)cc2)NC(=O)[C@H](C(C)C)NC(=O)[C@@H](CCCCN)NC1=O (HELM PEPTIDE1{K.L.[dK].V.[dY].P.L.K.V.K.L.[dY].P.V}$PEPTIDE1,PEPTIDE1,1:R1-14:R2$$$V2.0) | 64 µg/mL (≈ 38.3 µM) | 8 µg/mL (≈ 4.79 µM) | 64 µg/mL (≈ 38.3 µM) | 64 µg/mL (≈ 38.3 µM) | > 64 µg/mL | 64 µg/mL (≈ 38.3 µM) | 500 µM | 16 µg/mL (≈ 9.58 µM) | 64 µg/mL (≈ 38.3 µM) | > 64 µg/mL
CC(C)C[C@@H]1NC(=O)[C@H](CCCN)NC(=O)[C@H](C(C)C)NC(=O)[C@@H]2CCCN2C(=O)[C@@H](Cc2ccccc2)NC(=O)[C@H](CC(C)C)NC(=O)[C@H](CCCN)NC(=O)[C@H](C(C)C)NC(=O)[C@H](CCCN)NC(=O)[C@H](CC(C)C)NC(=O)[C@@H]2O[C@H](CNC(=O)[C@H](C(C)C)NC(=O)[C@@H](CCCN)NC1=O)[C@@H](O)[C@@H]2O | 64 µg/mL (≈ 42.8 µM) | 16 µg/mL (≈ 10.7 µM) | > 64 µg/mL | > 64 µg/mL | > 64 µg/mL | > 64 µg/mL | > 500 µM | 64 µg/mL (≈ 42.8 µM) | 64 µg/mL (≈ 42.8 µM) | > 64 µg/mL
CC(C)C[C@@H]1NC(=O)[C@H](CCCN)NC(=O)[C@H](C(C)C)NC(=O)[C@@H]2CCCN2C(=O)[C@@H](Cc2ccccc2)NC(=O)[C@H](CC(C)C)NC(=O)[C@H](CCCN)NC(=O)[C@H](C(C)C)NC(=O)[C@@H]2CCCN2C(=O)[C@@H](Cc2ccccc2)NC1=O [GRAMICIDIN S] (HELM PEPTIDE1{L.[dF].P.V.[Orn].L.[dF].P.V.[Orn]}$PEPTIDE1,PEPTIDE1,1:R1-10:R2$$$V2.0) | 32 µg/mL (≈ 28 µM) | 4 µg/mL (≈ 3.5 µM) | 8 µg/mL (≈ 7.01 µM) | 64 µg/mL (≈ 56.1 µM) | 64 µg/mL (≈ 56.1 µM) | 4 µg/mL (≈ 3.5 µM) | 62.5 µM | 4 µg/mL (≈ 3.5 µM) | 64 µg/mL (≈ 56.1 µM) | > 64 µg/mL
CC(C)C[C@@H]1NC(=O)[C@H](CCCN)NC(=O)[C@H](C(C)C)NC(=O)[C@@H]2CCCN2C(=O)[C@@H](Cc2ccccc2)NC(=O)[C@H](CC(C)C)NC(=O)[C@H](CCCN)NC(=O)[C@H](C(C)C)NC(=O)[C@H](CCCN)NC(=O)[C@H](CC(C)C)NC(=O)[C@@H]2O[C@H](CNC(=O)[C@H](C(C)C)NC(=O)[C@H](CCCN)NC1=O)[C@@H](OCc1ccccc1)[C@@H]2OCc1ccccc1 | 16 µg/mL (≈ 9.54 µM) | 4 µg/mL (≈ 2.38 µM) | 8 µg/mL (≈ 4.77 µM) | 32 µg/mL (≈ 19.1 µM) | 16 µg/mL (≈ 9.54 µM) | 4 µg/mL (≈ 2.38 µM) | 15.6 µM | 2 µg/mL (≈ 1.19 µM) | 32 µg/mL (≈ 19.1 µM) | > 64 µg/mL
CC(C)C[C@@H]1NC(=O)[C@H](CCCN)NC(=O)[C@H](C(C)C)NC(=O)[C@@H]2CCCN2C(=O)[C@@H](Cc2ccccc2)NC(=O)[C@H](CC(C)C)NC(=O)[C@H](CCCN)NC(=O)[C@H](C(C)C)NC(=O)[C@H](CCCN)NC(=O)[C@H](CC(C)C)NC(=O)[C@@H]2O[C@H](CNC(=O)[C@H](C(C)C)NC(=O)[C@@H](CCCN)NC1=O)[C@@H](OCc1ccccc1)[C@@H]2O | 32 µg/mL (≈ 20.2 µM) | 8 µg/mL (≈ 5.04 µM) | 32 µg/mL (≈ 20.2 µM) | 32 µg/mL (≈ 20.2 µM) | 64 µg/mL (≈ 40.3 µM) | 16 µg/mL (≈ 10.1 µM) | 500 µM | 8 µg/mL (≈ 5.04 µM) | 32 µg/mL (≈ 20.2 µM) | > 64 µg/mL
CC(C)C[C@@H]1NC(=O)[C@H](CCCN)NC(=O)[C@H](C(C)C)NC(=O)[C@@H]2CCCN2C(=O)[C@@H](Cc2ccccc2)NC(=O)[C@H](CC(C)C)NC(=O)[C@H](CCCN)NC(=O)[C@H](C(C)C)NC(=O)[C@H](CCCN)NC(=O)[C@H](CC(C)C)NC(=O)[C@@H]2O[C@H](CNC(=O)[C@H](C(C)C)NC(=O)[C@H](CCCN)NC1=O)[C@@H](OCc1ccccc1)[C@@H]2O | 16 µg/mL (≈ 10.1 µM) | 4 µg/mL (≈ 2.52 µM) | 8 µg/mL (≈ 5.04 µM) | 16 µg/mL (≈ 10.1 µM) | 16 µg/mL (≈ 10.1 µM) | 4 µg/mL (≈ 2.52 µM) | 15.6 µM | 4 µg/mL (≈ 2.52 µM) | 16 µg/mL (≈ 10.1 µM) | > 64 µg/mL
CC(C)C[C@@H]1NC(=O)[C@H](CCCCN)NC(=O)[C@H](C(C)C)NC(=O)[C@@H]2CCCN2C(=O)[C@@H](Cc2ccc(O)cc2)NC(=O)[C@H](CC(C)C)NC(=O)[C@H](CCCCN)NC(=O)[C@H](C(C)C)NC(=O)[C@H](CCCCN)NC(=O)[C@H](CC(C)C)NC(=O)[C@@H]2CCCN2C(=O)[C@@H](Cc2ccc(O)cc2)NC(=O)[C@H](C(C)C)NC(=O)[C@H](CCCCN)NC1=O (HELM PEPTIDE1{K.L.K.V.[dY].P.L.K.V.K.L.[dY].P.V}$PEPTIDE1,PEPTIDE1,1:R1-14:R2$$$V2.0) | > 64 µg/mL | 64 µg/mL (≈ 38.3 µM) | 32 µg/mL (≈ 19.2 µM) | > 64 µg/mL | > 64 µg/mL | > 64 µg/mL | 3.9 µM | 32 µg/mL (≈ 19.2 µM) | > 64 µg/mL | > 64 µg/mL
CC(C)C[C@@H]1NC(=O)[C@H](CCCN)NC(=O)[C@H](C(C)C)NC(=O)[C@@H]2CCCN2C(=O)[C@@H](Cc2ccccc2)NC(=O)[C@H](CC(C)C)NC(=O)[C@H](CCCN)NC(=O)[C@H](C(C)C)NC(=O)[C@H](CCCN)NC(=O)[C@H](CC(C)C)NC(=O)[C@@H]2O[C@H](CNC(=O)[C@H](C(C)C)NC(=O)[C@@H](CCCN)NC1=O)[C@@H](OCc1ccccc1)[C@@H]2OCc1ccccc1 | 32 µg/mL (≈ 19.1 µM) | 8 µg/mL (≈ 4.77 µM) | 16 µg/mL (≈ 9.54 µM) | 32 µg/mL (≈ 19.1 µM) | 64 µg/mL (≈ 38.2 µM) | 8 µg/mL (≈ 4.77 µM) | 500 µM | 8 µg/mL (≈ 4.77 µM) | 32 µg/mL (≈ 19.1 µM) | > 64 µg/mL
CC(C)C[C@@H]1NC(=O)[C@H](CCCN)NC(=O)[C@H](C(C)C)NC(=O)[C@@H]2CCCN2C(=O)[C@@H](Cc2ccccc2)NC(=O)[C@H](CC(C)C)NC(=O)[C@H](CCCN)NC(=O)[C@H](C(C)C)NC(=O)[C@H](CCCN)NC(=O)[C@H](CC(C)C)NC(=O)[C@@H]2CCCN2C(=O)[C@@H](Cc2ccccc2)NC(=O)[C@H](C(C)C)NC(=O)[C@@H](CCCN)NC1=O | 64 µg/mL (≈ 40.5 µM) | 8 µg/mL (≈ 5.06 µM) | 16 µg/mL (≈ 10.1 µM) | 32 µg/mL (≈ 20.2 µM) | 8 µg/mL (≈ 5.06 µM) | 8 µg/mL (≈ 5.06 µM) | 125 µM | 16 µg/mL (≈ 10.1 µM) | 32 µg/mL (≈ 20.2 µM) | > 64 µg/mL
CC(C)C[C@@H]1NC(=O)[C@H](CCCN)NC(=O)[C@H](C(C)C)NC(=O)[C@@H]2CCCN2C(=O)[C@@H](Cc2ccccc2)NC(=O)[C@H](CC(C)C)NC(=O)[C@H](CCCN)NC(=O)[C@H](C(C)C)NC(=O)[C@H](CCCN)NC(=O)[C@H](CC(C)C)NC(=O)[C@@H]2CCCN2C(=O)[C@@H](Cc2ccccc2)NC(=O)[C@H](C(C)C)NC(=O)[C@H](CCCN)NC1=O | 32 µg/mL (≈ 20.2 µM) | 8 µg/mL (≈ 5.06 µM) | 8 µg/mL (≈ 5.06 µM) | 64 µg/mL (≈ 40.5 µM) | 64 µg/mL (≈ 40.5 µM) | 16 µg/mL (≈ 10.1 µM) | 3.9 µM | 16 µg/mL (≈ 10.1 µM) | 64 µg/mL (≈ 40.5 µM) | > 64 µg/mL
CC(C)C[C@@H]1NC(=O)[C@H](CCCN)NC(=O)[C@H](C(C)C)NC(=O)[C@@H]2CCCN2C(=O)[C@@H](Cc2ccccc2)NC(=O)[C@H](CC(C)C)NC(=O)[C@H](CCCN)NC(=O)[C@H](C(C)C)NC(=O)[C@H](CCCN)NC(=O)[C@H](CC(C)C)NC(=O)[C@@H]2O[C@H](CNC(=O)[C@H](C(C)C)NC(=O)[C@H](CCCN)NC1=O)[C@@H](O)[C@@H]2O | 8 µg/mL (≈ 5.34 µM) | 4 µg/mL (≈ 2.67 µM) | 8 µg/mL (≈ 5.34 µM) | 16 µg/mL (≈ 10.7 µM) | 16 µg/mL (≈ 10.7 µM) | 8 µg/mL (≈ 5.34 µM) | 31.3 µM | 4 µg/mL (≈ 2.67 µM) | 16 µg/mL (≈ 10.7 µM) | > 64 µg/mL

From ChEMBL document CHEMBL1811906, “Synthesis and evaluation of strand and turn modified ring-extended gramicidin S derivatives” (Bioorg Med Chem, 2011)
